Experimental data of several laboratories.
Protocols differ between the studies behind these lines.
Observed: cell growth or viability

N[C@@H](Cc1ccc(N(CCCl)CCCl)cc1)C(=O)O  IC50 (HepG2; CCK-8; 48 h): 36.5 µM
CC[C@@]1(OC(=O)C(C)c2ccc(CC(C)C)cc2)C(=O)OCc2c1cc1n(c2=O)Cc2cc3cc4c(cc3nc2-1)OCO4 (stereo partly shown)  IC50 (HepG2; MTT): > 5 µM
N.N.[Cl][Pt][Cl]  inhibition (HepG2; MTT; 20 µM): 88.5%
O=c1ccc2ccc3occc3c2o1  IC50 (HepG2; WST-1; 48 h): 13.8 µM
CC[C@@]1(OC(=O)[C@@H](N)CCSC)C(=O)OCc2c1cc1n(c2=O)Cc2cc3cc4c(cc3nc2-1)OCO4  IC50 (HepG2; MTT): 0.113 µM
O=C1[O][Pt]2([NH][C@@H]3CCCC[C@H]3[NH]2)[O]C1=O  IC50 (PNT2; MTT; 96 h): 1.3 µM
CC[C@@]1(O)C(=O)OCc2c1cc1n(c2=O)Cc2cc3cc4c(cc3nc2-1)OCO4  IC50 (HepG2; MTT; 72 h): 0.022 µM
CCCc1cc(=O)n2nc(NCc3c(F)cc(Cl)cc3F)c(C#N)c2[nH]1  IC50 (HCC33; ATP luminescence; 72 h): > 50 µM
CC[C@@]1(OC(=O)[C@@H](N)C(C)C)C(=O)OCc2c1cc1n(c2=O)Cc2cc3cc4c(cc3nc2-1)OCO4  IC50 (HepG2; MTT): 0.087 µM
C=CC(=O)Nc1cc(Nc2nccc(-c3cn(C)c4ccccc34)n2)c(OC)cc1N(C)CCN(C)C  GI50 (NCI-H292; ATP luminescence; 72 h): 3.75 µM
CC1=C(O)C(=O)C=C2C1=CC=C1[C@@]2(C)CC[C@@]2(C)[C@@H]3C[C@](C)(C(=O)O)CC[C@]3(C)CC[C@]12C  inhibition (Huh-7; MTT; 20 µM): 77.3%
[N-]=[N+]=[N-]  IC50 (A-431; MTT; 3 h): > 100 µM
CCOC(=O)C1=C(N)N(c2ccc(C(=O)OCC)cc2)C(O)=C(C#N)C12C(=O)Nc1ccccc12 (stereo not shown)  viability (HepG2; MTT; 12.5 µM; 24 h): 33.9%
